For assay [1], the target named is T1, Phosphodiesterase 4A (Sus scrofa, UniProt O77823).
T1 sequence (O77823 whole entry): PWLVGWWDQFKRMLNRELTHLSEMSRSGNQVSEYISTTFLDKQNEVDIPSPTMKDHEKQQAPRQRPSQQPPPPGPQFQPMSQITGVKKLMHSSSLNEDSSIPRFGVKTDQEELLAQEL
The experiment in a line: Inhibition of cAMP specific phosphodiesterase from porcine coronary arteries. As to conditions: in the assay text read “porcine aorta” for “porcine coronary arteries”. The method, boiled down: (§1)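 Isozymes were separated from porcine aorta: type II (cGMP-stimulated), type III, and type IV (cAMP-specific). Each used [3H]cAMP at 1 μM as substrate. Compounds were tested in DMSO diluted in assay buffer over 10^-8 to 10^-4 M, with final DMSO below 0.4% (v/v). IC50 came from log concentration–inhibition curves (at least three points), as means ± SEM from at least three experiments.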

For assay [2], the species on record is Sus scrofa. The experiment in a line: Relaxant effect on PGF2-alpha precontracted pig coronary arteries. The format is functional. The method, boiled down: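 Porcine coronary arterial strips were equilibrated at 1 g resting tension. Intact endothelium was confirmed by 7 × 10^-9 M bradykinin relaxing strips precontracted with 50 mM KCl (final concentrations). Strips were then contracted with PGF2α, final 10^-6 M, and cumulative concentration–relaxation curves were built after a plateau. Relaxation was expressed as % of the PGF2α contraction. EC50 came from the log curve, mean ± SEM, n experiments.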

Assay [3] deals with T1, Phosphodiesterase 4A. The assay can be described thus: Inhibition of cAMP specific phosphodiesterase from porcine aorta.
Assay [4] has as its target T2, Phosphodiesterase 3A (Sus scrofa, UniProt Q9XSW7).
T2 sequence (Q9XSW7 whole entry): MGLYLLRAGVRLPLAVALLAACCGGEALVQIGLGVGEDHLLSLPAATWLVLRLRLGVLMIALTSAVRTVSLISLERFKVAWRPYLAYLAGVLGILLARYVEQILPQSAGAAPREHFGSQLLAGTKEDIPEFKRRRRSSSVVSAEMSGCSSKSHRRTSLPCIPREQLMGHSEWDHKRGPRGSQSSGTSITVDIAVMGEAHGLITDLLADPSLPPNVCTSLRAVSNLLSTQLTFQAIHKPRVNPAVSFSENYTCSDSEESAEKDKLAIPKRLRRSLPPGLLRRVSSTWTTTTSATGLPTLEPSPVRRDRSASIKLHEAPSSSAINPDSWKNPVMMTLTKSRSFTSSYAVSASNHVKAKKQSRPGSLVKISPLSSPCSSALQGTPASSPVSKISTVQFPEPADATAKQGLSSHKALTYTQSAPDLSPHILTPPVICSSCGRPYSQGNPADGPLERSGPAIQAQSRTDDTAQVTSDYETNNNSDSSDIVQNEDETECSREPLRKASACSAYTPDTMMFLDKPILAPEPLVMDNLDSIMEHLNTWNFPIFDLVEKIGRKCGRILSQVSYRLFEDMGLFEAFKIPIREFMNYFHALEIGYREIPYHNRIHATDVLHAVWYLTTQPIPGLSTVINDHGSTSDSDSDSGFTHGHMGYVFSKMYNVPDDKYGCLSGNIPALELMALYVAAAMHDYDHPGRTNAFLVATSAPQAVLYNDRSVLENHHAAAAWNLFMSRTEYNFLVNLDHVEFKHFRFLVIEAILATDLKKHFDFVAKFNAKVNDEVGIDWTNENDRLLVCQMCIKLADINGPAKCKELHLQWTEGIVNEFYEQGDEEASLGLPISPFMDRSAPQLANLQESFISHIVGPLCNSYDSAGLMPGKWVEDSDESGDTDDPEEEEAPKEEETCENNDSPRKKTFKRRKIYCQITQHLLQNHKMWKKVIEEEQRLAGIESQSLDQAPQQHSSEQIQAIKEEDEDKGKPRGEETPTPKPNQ
The assay can be described thus: Inhibition of cGMP-inhibited phosphodiesterase from porcine coronary arteries. The method, boiled down:
as §1

The target in assay [5] is T1, Phosphodiesterase 4A. The assay can be described thus: Inhibition of cAMP specific phosphodiesterase from porcine aorta. The method, boiled down:
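PDE isozymes (types I–V) separated from porcine aorta. Substrate was [3H]cGMP for types I and V and [3H]cAMP for types II, III and IV, each at 1 μM. Test agents were dissolved in DMSO and diluted in assay buffer over 10^-8 to 10^-4 M, with final DMSO below 0.4% (v/v). IC50 was taken from the log concentration–inhibition curve (at least three points), mean ± SEM of at least three experiments.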

The mark [6] stands for this setting: in the assay text read “porcine aorta” for “porcine coronary arteries”.

Bounds are passed on as bounds.

By IC50 is commonly meant the concentration that gives 50% inhibition. A high value points to weaker potency in that assay. In general, EC50 refers to the midpoint of the concentration-response curve. Higher therefore signals lower potency in that assay. In the case of `COc1cc2c(NCc3ccc4c(c3)OCO4)ncnc2c(OC)c1OC`, in assay [1], the IC50 was more than 100 µM. Further, a half-maximal effect in assay [2] (EC50) was put at 1.96 µM.

With `Clc1cccc(Nc2nnc(-c3ccccc3)c3ccccc23)c1`, the midpoint of inhibition in assay [3], the IC50, lay at 37.2 µM.

As for `OCCN(CCO)c1nc(N2CCCCC2)c2nc(N(CCO)CCO)nc(N3CCCCC3)c2n1` [DIPYRIDAMOLE], the IC50 was 6.4 µM in assay [1] and more than 100 µM in assay [4] (setting [6]).

As to `COc1ccc(Cc2nccc3cc(OC)c(OC)cc23)cc1OC` [PAPAVERINE], the figures for the IC50 in assay [4] and in assay [3] were 0.62 µM and 1.7 µM, respectively.

For the molecule `CCCOc1ccccc1-c1nc2nn[nH]c2c(=O)[nH]1` [ZAPRINAST], the IC50 was more than 100 µM in assay [4] (setting [6]) and 79.6 µM in assay [5]. Besides, in assay [2], a half-maximal effect (EC50) was put at 4.75 µM.

The values are drawn from ChEMBL document CHEMBL1126916, “Cyclic GMP phosphodiesterase inhibitors. 1. The discovery of a novel potent inhibitor, 4-((3,4-(methylenedioxy)benzyl)amino)-6,7,8-trimethoxyquinazoline” (J Med Chem, 1993).
